Screening data: PubChem, several laboratories
A selection: hits, their analogues and other compounds. The true share with any hit is near 4.2%.
Autophagy HCS – modulators of autophagy. MEF GFP-LC3 puncta imaging; test concentration mostly 10 µM. calls only at 10 µM (by protocol). 190,000 compounds, 0.98% hits;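 active means percentage of spot-positive cells more than 3 SD above its plate mean, without a fluorescence outlier flag or 80% toxicity; inconclusive means no clear call, values can overlap the other calls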;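 further: spot-positive cell cutoff set from DMSO-treated cells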
Rad51 HR inh – Rad51 (human) homologous recombination inhibition | inhibition, % at 10 µM | hRad51 DNA strand exchange, fluorescence dequenching | Q06609 | 200,000 compounds, 0.085% hits | AID 1385;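 active means inhibition above 40% at the single screening dose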;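 further: 0% = DMSO control wells and 100% = blanks with heterologous ssDNA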
Target sequence (Q06609 whole entry, looked up): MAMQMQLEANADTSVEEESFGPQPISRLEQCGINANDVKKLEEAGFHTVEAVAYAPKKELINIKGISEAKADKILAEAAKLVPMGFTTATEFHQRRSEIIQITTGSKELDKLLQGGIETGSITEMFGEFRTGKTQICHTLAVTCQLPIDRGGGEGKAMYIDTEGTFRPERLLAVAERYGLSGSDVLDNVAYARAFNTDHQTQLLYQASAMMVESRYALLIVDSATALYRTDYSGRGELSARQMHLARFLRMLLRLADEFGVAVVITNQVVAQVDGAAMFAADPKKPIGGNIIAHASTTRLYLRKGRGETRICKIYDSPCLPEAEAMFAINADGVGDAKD
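Test system – preformed human Rad51 ssDNA filaments · Reagent – Donor/quencher-labelled 47-bp dsDNA substrate · Incubation – 37 °C 15-min filament assembly, 30-min compound preincubation, 15-min exchange · Signal – FRET fluorescence dequenching, excitation 485 nm, emission 520 nm · Read-out – percent inhibition from fluorescence, normalised to plate control and blank means · Benchmarks – plate control and blank wells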
Cl transport mod – modulates chloride dependent transport by human KCC2. Q9H2X9. KCC2 cells, thallium flux FluoZin-2 fluorescence. B-score of Tl+ flux slope (higher = more flux/activation; lower = inhibition) at 10 µM. 190,000 compounds, 2.2% hits. AID 1456;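 active means thallium flux slope and its plate-corrected score both differing from the plate sample mean at a set confidence after two filtering rounds, in either direction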;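 further: slope of fluorescence scaled to starting intensity during 10 to 20 s after thallium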
Insulin prom up – MIN6 insulin promoter up-regulation. z-score at 5 µM. AID 1625. 190,000 compounds, 0.3% hits. MIN6 insulin promoter-GFP reporter, high-content imaging; hits give high values;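 active means z-score above 3 at 5 µM with at least 500 cells counted in the well; inconclusive means wells under 500 cells, flagged as cytotoxic or low count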
SKKanGAS inh – blocks kanamycin growth of S. pyogenes SKKanGAS strain; BacTiter-Glo, 6 h; inhibition, % at 7.5 µM; 300,000 compounds, 1.3% hits;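 active means mean replicate score, as percent of positive control median, at least 50; inconclusive means mean below 50 but one replicate at or above 50; inactive means mean and every replicate below 50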;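 further: strain carries kanamycin resistance gene driven by streptokinase promoter and grows in 40 µg/ml kanamycin; loss of luminescence reflects streptokinase promoter inhibition or plain growth inhibition; 0% = median of DMSO wells and 100% = positive control at its reference dose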
WT yeast gro inh – growth inhibition of WT yeast, mitochondrial fusion screen. mitochondrial fusion phenotypic screen, WT strain. inhibition, % at 10 µM. 190,000 compounds, 2.1% hits; in the data active means inhibition above about 58%; tested in S. cerevisiae
An asterisk follows results filed as active; i = inactive; u = inconclusive; x = not tested or not shown; + = active, no number.

SMILES | Autophagy HCS | Rad51 HR inh | Cl transport mod | Insulin prom up | SKKanGAS inh | WT yeast gro inh
CC(=O)N1CCOc2ccc(S(=O)(=O)N3CCC(C(=O)NCc4ccc(F)cc4)CC3)cc21 | x | x | x | x | -1 | x
Oc1ccc2ccccc2c1/C=N/c1nc2c(s1)CCCC2 | i | -9 | 1.4 | -1 | -3 | 80*
CCOC(=O)C(=NC1CCS(=O)(=O)C1)NNc1ccc(Br)cc1 (centres undefined) | i | -7 | -0.18 | 0.3 | -3 | 59*
Cc1c(NC(=O)Nc2ccc(F)cc2F)c(=O)n(-c2ccccc2)n1C | x | x | x | x | -9 | x
Cc1nc(N2CCN(C(=O)c3ccco3)CC2)nc2c1C(=O)CCC2 | x | x | x | x | 5 | x
COc1ccc(-c2nc3n(n2)C(c2cccnc2)C(C(N)=O)=C(C)N3)cc1 (centres undefined) | i | -4 | 0.15 | x | -1 | 9
O=C(NCC1CCCO1)c1ccc(NC(=O)c2cccc([N+](=O)[O-])c2)cc1 (centres undefined) | x | x | x | x | 5 | x
CC1C(=O)N2CCCc3cc(S(=O)(=O)NCc4ccccc4Cl)cc1c32 (centres undefined) | x | x | x | x | 0 | x
Cc1[nH]n(-c2ccccc2)c(=O)c1/C=N/NC(=O)c1ccc(O)cc1O | x | x | x | x | 102* | x
COc1ccc(C(=O)CC(=O)c2ccccc2O)cc1 | x | x | x | x | 24 | x
COC(=O)c1sccc1NC(=O)Cc1ccc(OC)cc1 | i | -2 | 0.013 | -0.34 | -2 | -7
O=C(CCS(=O)(=O)c1ccccc1)Nc1cccc2c1C(=O)NC2=O | i | x | -0.54 | 0.04 | -1 | 6
CCOc1ccc(OCc2ccc(C(=O)Nc3cccnc3)o2)cc1 | i | -4 | 0.31 | -0.09 | 1 | 23
CCC(/C=C1\Sc2ccc(OC)cc2N1CC)=C\c1sc2ccc(OC)cc2[n+]1CCCS(=O)(=O)[O-] | i | 16 | 0.91 | -3.3 | 22 | 75*
COc1ccc([N+](=O)[O-])cc1NC(=O)CCSCCc1ccccn1 | i | x | -0.31 | -0.23 | -8 | 12
COc1ccc(-n2c(C)cc(C(=O)CCl)c2C)cc1 | + | 19 | -3.4 | 0.11 | -20 | 32
O=C(O)CN1CCN(Cc2ccc(Cl)cc2)C1=O | i | x | -0.065 | -0.55 | 1 | 6
CC(=O)Nc1ccc(NC(=O)COC(=O)c2c3c(nc4ccccc24)CCN(Cc2ccccc2)C3)cc1 | + | -2 | -2 | -0.84 | 7 | -14
CCN(CC(=O)NC(C)(C)C)C(=O)c1ccc2c(c1)S(=O)(=O)c1ccccc1C2=O | i | 5 | 0.2 | -0.27 | -2 | 8
O=[N+]([O-])c1ccc(N/N=C/c2ccc(OCc3cccc4ccccc34)cc2)nc1 | + | -113 | -2.1 | x | -2 | 17
COc1ccccc1CC(=O)NC1CC1 | x | x | x | x | 2 | x
COc1ccccc1/C=C(/C(=O)OCC(=O)Nc1cc(C)ccc1C)c1ccccc1 | i | x | -1.7 | -0.13 | 55* | 27
CSc1nc(=S)n(Cc2ccccc2)c(C)c1C(C)=O | + | 4 | 2.1 | -0.06 | -3 | -17
CCOC(=O)c1cc(-c2ccccc2)n(CC(=O)O)c1C | + | 6 | 0.52 | 0.28 | x | -1
S=c1nc[nH]c2c1sc1nc(-c3ccccc3)c3c(c12)CCCC3 | i | 3 | 20* | -0.32 | 42 | 97*
SMILES | Autophagy HCS | Rad51 HR inh | Cl transport mod | Insulin prom up | SKKanGAS inh | WT yeast gro inh
Cn1cccc1Cc1nnc(SCC(=O)Nc2nc3ccccc3s2)n1CCc1ccccc1 | + | -5 | x | 0.57 | x | -5
O=C(CSc1nnc2ccccn12)NNC(=O)c1ccc(Br)cc1 | i | 7 | -1.4 | 0.29 | -1 | -2
Cc1ccccc1C(=O)NC1CCN(C(=O)Nc2ccccc2Cl)CC1 | i | -2 | -0.63 | 0.27 | 4 | -4
CCCSc1nsc(NC(=O)Nc2ccc(F)cc2F)n1 | x | x | x | x | 64* | x
OC(COc1ccc2ccccc2c1Br)Cn1cnc(-c2ccccc2)c1 (centres undefined) | i | 13 | 1.1 | 0.72 | 56* | 88*
CCOC(=O)C1CCN(C2=C(NS(=O)(=O)c3ccc(Cl)cc3)C(=O)c3ccccc3C2=O)CC1 | x | x | 0 | -0.74 | 52* | x
Cc1cc(C)c(C)c(C(=O)CSc2nnc(-c3ccc4[nH]c(C)c(C)c4c3)o2)c1C | + | -8 | -1.2 | -0.93 | 2 | 31
CCOC(=O)N1CCN(C(=O)c2cc(S(=O)(=O)N3CCCC3)cn2C)CC1 | i | -2 | 0.92 | 3* | 2 | -3
COc1ccc2nc(/N=C/c3c(C)[nH]n(-c4ccc(C)cc4)c3=O)sc2c1 | i | -3 | 54* | -0.07 | 8 | 30
Nc1nonc1-c1nc2ccccc2n1CC(=O)O | i | -2 | -0.0018 | x | 3 | 10
CC(C)c1cc(C(N)=O)c(NC(=O)c2cccc(COc3ccc(Cl)cc3)c2)s1 | i | x | 0.6 | -0.2 | 34 | 65*
Cc1ccccc1C(=O)Nc1ccc2c(c1)OCCO2 | x | x | x | x | 2 | x
COc1ccccc1C(=O)NC1CCCCCCC1 | + | -9 | -0.95 | x | -5 | -13
CCOc1ccc(NC(=S)NC(=O)/C=C/c2ccc(C)cc2)c([N+](=O)[O-])c1 | i | x | -0.24 | 0.11 | 5 | 10
N/C(=N\NC(=O)c1ccccc1Cl)c1cc2ccccc2oc1=O | i | 1 | -0.058 | 1.6 | -6 | -3
O=C(NNC(=O)c1ccccc1OCc1ccc(F)cc1)c1ccccc1O | x | x | x | x | 93* | x
CCOC(=O)CC1C(=O)NCCN1C(=O)c1cc2c(=O)n3cccc(C)c3nc2s1 (centres undefined) | i | x | -1.4 | 0.36 | 1 | 8
CC(=O)Nc1sc2c(c1C#N)CCC(C)C2 (centres undefined) | i | x | -0.62 | -0.06 | -1 | 10
Cc1cccc(/C(N)=N/OC(=O)Cc2ccccc2)c1 | i | 2 | -0.58 | -0.52 | 26 | 15
Cc1ccc(C(c2nnnn2CCc2ccccc2)N2CCC(C)CC2)cc1 (centres undefined) | i | 1 | -1.2 | x | 8 | 74*
CCN(CC(=O)NC1CCS(=O)(=O)C1)Cc1nc2c(Br)cc(Br)cc2c(=O)[nH]1 (centres undefined) | i | 12 | -0.54 | -0.79 | 6 | -9
Cc1ccc(C2C=C(c3ccccc3OC(F)F)Nc3ncnn32)cc1 (centres undefined) | i | x | -0.0024 | 0.02 | -2 | 6
NCC(O)(c1ccc(Cl)cc1)c1ccc(Cl)cc1 | + | 1 | 0.39 | -1.1 | 5 | -2
COCCNC(=S)N(CCc1c(C)[nH]c2ccc(Cl)cc12)Cc1cccs1 | i | -2 | 0.72 | -0.06 | 32 | 74*
C=CCN(CC(O)c1cccc([N+](=O)[O-])c1)C(C)CCc1ccccc1 (centres undefined) | x | x | -0.25 | -0.02 | 3 | x
SMILES | Autophagy HCS | Rad51 HR inh | Cl transport mod | Insulin prom up | SKKanGAS inh | WT yeast gro inh
CCOC(=O)c1sc(NC(=O)CSc2nc(C)cc(C)n2)c(C#N)c1C | i | 10 | x | 0.78 | -4 | 5
CN(C)c1ccc(C2C=C(c3ccc(Cl)cc3OC(F)F)Nc3ncnn32)cc1 (centres undefined) | x | -64 | x | 1.9 | 87* | 17
Cc1ccc(-c2cc3c(N=O)c4ccccc4c-3n[nH]2)cc1 | i | -10 | x | 0.43 | 32 | 64*
COCC1CCN(C(=O)CC2C(=O)NCCN2Cc2cccc(Oc3ccccc3)c2)CC1 (centres undefined) | x | x | x | x | 2 | x
Cn1c(-c2c(N)n(C3CCCC3)c3nc4ccccc4nc23)nc2ccccc21 | + | -18 | 1.7 | 0.13 | 102* | 57
COc1ccc2c(c1)[nH]c1c(=O)n(CCc3cnc[nH]3)cnc12 | i | -7 | x | -0.41 | 100* | 7
